Laboratory results taken from ChEMBL document CHEMBL1649304, “Efficacy of posaconazole as treatment and prophylaxis against Fusarium solani” (Antimicrob Agents Chemother, 2010).
Activity calls are given as the source filed them. No cut-off for these calls is given here.

How the values were obtained:
Fusarium solani [1] = assay: Antifungal activity against inoculum range 6.5 x 10^5 to 6.8 x 10^5 conidia/animal Fusarium solani infected in ICR mouse assessed as bacterial count in kidney tissue at 6.25 mg/kg, po BID treated after 12 hrs of inoculation; format: functional
Summary of the method: (§1)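 Outbred ICR mice were made neutropenic with 5-fluorouracil 150 mg/kg i.v. 1 day before i.v. infection with F. solani isolate 95-2478 conidia (0.2 ml). Posaconazole oral suspension was given by gavage BID from 12 h after inoculation until day 9. Kidneys from moribund animals were homogenized and plated on potato dextrose agar, and CFU/g was counted after 48 h. Group medians were compared with untreated controls by Mann-Whitney.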

Fusarium solani [2] = assay: Antifungal activity against inoculum range 6.5 x 10^5 to 6.8 x 10^5 conidia/animal Fusarium solani infected in ICR mouse assessed as bacterial count in kidney tissue at 12.5 mg/kg, po BID treated after 12 hrs of inoculation; format: functional; summary of the method: as §1
Fusarium solani [3] = assay: Antifungal activity against inoculum range 6.5 x 10^5 to 6.8 x 10^5 conidia/animal Fusarium solani infected in ICR mouse assessed as bacterial count in kidney tissue at 25 mg/kg, po BID treated after 12 hrs of inoculation; format: functional; summary of the method: as §1
Fusarium solani [4] = assay: Antifungal activity against inoculum range 6.5 x 10^5 to 6.8 x 10^5 conidia/animal Fusarium solani infected in ICR mouse assessed as bacterial count in kidney tissue at 50 mg/kg, po BID treated after 12 hrs of inoculation; format: functional; summary of the method: as §1
Fusarium solani [5] = assay: Antifungal activity against inoculum range 7.7 x 10^4 to 7.8 x 10^4 conidia/animal Fusarium solani infected in ICR mouse assessed as bacterial count in kidney tissue at 6.25 mg/kg, po BID treated after 12 hrs of inoculation; format: functional; summary of the method: as §1
Fusarium solani [6] = assay: Antifungal activity against inoculum range 7.7 x 10^4 to 7.8 x 10^4 conidia/animal Fusarium solani infected in ICR mouse assessed as bacterial count in kidney tissue at 12.5 mg/kg, po BID treated after 12 hrs of inoculation; format: functional; summary of the method: as §1
Fusarium solani [7] = assay: Antifungal activity against inoculum range 7.7 x 10^4 to 7.8 x 10^4 conidia/animal Fusarium solani infected in ICR mouse assessed as bacterial count in kidney tissue at 25 mg/kg, po BID treated after 12 hrs of inoculation; format: functional; summary of the method: as §1
Fusarium solani [8] = assay: Antifungal activity against inoculum range 7.7 x 10^4 to 7.8 x 10^4 conidia/animal Fusarium solani infected in ICR mouse assessed as bacterial count in kidney tissue at 50 mg/kg, po BID treated after 12 hrs of inoculation; format: functional; summary of the method: as §1
Fusarium solani [9] = assay: Antifungal activity against mid- inoculum 6.5 x 10^5 conidia/ml Fusarium solani infected in ICR mouse assessed as rate of survival at 6.25 mg/kg, po BID treated 2 days prior of infection; format: functional, organism-based; parameters: dose 6.25 mg/kg
Summary of the method: (§2)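 Dosing began 2 days before i.v. F. solani 95-2478 challenge in ICR mice made neutropenic with 5-fluorouracil (150 mg/kg i.v., day −1). Posaconazole oral suspension was gavaged BID through day 9, with observation off drug until day 15, n ≥10 per regimen. Moribund animals were euthanized and scored dead the next day. Kaplan-Meier median survival was compared with untreated controls.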

Fusarium solani [10] = assay: Antifungal activity against mid- inoculum 6.5 x 10^5 conidia/ml Fusarium solani infected in ICR mouse assessed as rate of survival at 12.5 mg/kg, po BID treated 2 days prior of infection; format: functional, organism-based; parameters: dose 12.5 mg/kg; summary of the method: as §2
Fusarium solani [11] = assay: Antifungal activity against mid- inoculum 6.5 x 10^5 conidia/ml Fusarium solani infected in ICR mouse assessed as rate of survival at 25 mg/kg, po BID treated 2 days prior of infection; format: functional, organism-based; parameters: dose 25 mg/kg; summary of the method: as §2
Fusarium solani [12] = assay: Antifungal activity against mid- inoculum 6.5 x 10^5 conidia/ml Fusarium solani infected in ICR mouse assessed as rate of survival at 50 mg/kg, po BID treated 2 days prior of infection; format: functional, organism-based; parameters: dose 50 mg/kg; summary of the method: as §2
Fusarium solani [13] = assay: Antifungal activity against low - inoculum 7.5 x 10^4 conidia/ml Fusarium solani infected in ICR mouse assessed as rate of survival at 6.25 mg/kg, po BID treated 2 days prior of infection; format: functional, organism-based; parameters: dose 6.25 mg/kg; summary of the method: as §2
Fusarium solani [14] = assay: Antifungal activity against low - inoculum 7.5 x 10^4 conidia/ml Fusarium solani infected in ICR mouse assessed as rate of survival at 12.5 mg/kg, po BID treated 2 days prior of infection; format: functional, organism-based; parameters: dose 12.5 mg/kg; summary of the method: as §2
Fusarium solani [15] = assay: Antifungal activity against low - inoculum 7.5 x 10^4 conidia/ml Fusarium solani infected in ICR mouse assessed as rate of survival at 25 mg/kg, po BID treated 2 days prior of infection; format: functional, organism-based; parameters: dose 25 mg/kg; summary of the method: as §2
Fusarium solani [16] = assay: Antifungal activity against low - inoculum 7.5 x 10^4 conidia/ml Fusarium solani infected in ICR mouse assessed as rate of survival at 50 mg/kg, po BID treated 2 days prior of infection; format: functional, organism-based; parameters: dose 50 mg/kg; summary of the method: as §2
Fusarium solani [17] = assay: Antifungal activity against mid- inoculum 6.5 x 10^5 conidia/ml Fusarium solani infected in ICR mouse assessed as bacterial count in kidney tissue at 6.25 mg/kg, po BID treated 2 days prior of infection; format: functional
Summary of the method: (§3)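 Prophylaxis model: posaconazole oral suspension was given by gavage BID starting 2 days before i.v. conidial challenge and continued to day 9. ICR mice were made neutropenic with 5-fluorouracil 150 mg/kg i.v. 1 day pre-inoculation, with n ≥10 per regimen. Kidneys were homogenized and plated on potato dextrose agar, and CFU/g was read after 48 h. Results were compared with untreated controls by Mann-Whitney.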

Fusarium solani [18] = assay: Antifungal activity against mid- inoculum 6.5 x 10^5 conidia/ml Fusarium solani infected in ICR mouse assessed as bacterial count in kidney tissue at 12.5 mg/kg, po BID treated 2 days prior of infection; format: functional; summary of the method: as §3
Fusarium solani [19] = assay: Antifungal activity against mid- inoculum 6.5 x 10^5 conidia/ml Fusarium solani infected in ICR mouse assessed as bacterial count in kidney tissue at 25 mg/kg, po BID treated 2 days prior of infection; format: functional; summary of the method: as §3
Fusarium solani [20] = assay: Antifungal activity against mid- inoculum 6.5 x 10^5 conidia/ml Fusarium solani infected in ICR mouse assessed as bacterial count in kidney tissue at 50 mg/kg, po BID treated 2 days prior of infection; format: functional; summary of the method: as §3
Fusarium solani [21] = assay: Antifungal activity against low - inoculum 7.5 x 10^4 conidia/ml Fusarium solani infected in ICR mouse assessed as bacterial count in kidney tissue at 6.25 mg/kg, po BID treated 2 days prior of infection; format: functional; summary of the method: as §3
Fusarium solani [22] = assay: Antifungal activity against low - inoculum 7.5 x 10^4 conidia/ml Fusarium solani infected in ICR mouse assessed as bacterial count in kidney tissue at 12.5 mg/kg, po BID treated 2 days prior of infection; format: functional; summary of the method: as §3
Fusarium solani [23] = assay: Antifungal activity against low - inoculum 7.5 x 10^4 conidia/ml Fusarium solani infected in ICR mouse assessed as bacterial count in kidney tissue at 25 mg/kg, po BID treated 2 days prior of infection; format: functional; summary of the method: as §3
Fusarium solani [24] = assay: Antifungal activity against low - inoculum 7.5 x 10^4 conidia/ml Fusarium solani infected in ICR mouse assessed as bacterial count in kidney tissue at 50 mg/kg, po BID treated 2 days prior of infection; format: functional; summary of the method: as §3
Fusarium oxysporum = assay: Antifungal activity against Fusarium oxysporum isolate infected in ICR mouse; format: functional

## CC[C@@H]([C@H](C)O)n1ncn(-c2ccc(N3CCN(c4ccc(OC[C@@H]5CO[C@@](Cn6cncn6)(c6ccc(F)cc6F)C5)cc4)CC3)cc2)c1=O [POSACONAZOLE]
Fusarium solani [1]
  log10CFU/g: 6
Fusarium solani [2]
  log10CFU/g: 5.8
Fusarium solani [3]
  log10CFU/g: 5.6
Fusarium solani [4]
  log10CFU/g: 5.4
Fusarium solani [5]
  log10CFU/g: 5
Fusarium solani [6]
  log10CFU/g: 5.1
Fusarium solani [7]
  log10CFU/g: 5
Fusarium solani [8]
  log10CFU/g: 4.6
Fusarium solani [9]
  Activity: Active
Fusarium solani [10]
  Activity: Active
Fusarium solani [11]
  Activity: Active
Fusarium solani [12]
  Activity: Active
Fusarium solani [13]
  Activity: Active
Fusarium solani [14]
  Activity: Active
Fusarium solani [15]
  Activity: Active
Fusarium solani [16]
  Activity: Active
Fusarium solani [17]
  log10CFU/g: 5.6
Fusarium solani [18]
  log10CFU/g: 5.5
Fusarium solani [19]
  log10CFU/g: 5.5
Fusarium solani [20]
  log10CFU/g: 4.7
Fusarium solani [21]
  log10CFU/g: 2.8
Fusarium solani [22]
  log10CFU/g: 4.4
Fusarium solani [23]
  log10CFU/g: 4.5
Fusarium solani [24]
  log10CFU/g: 2.9
Fusarium oxysporum
  MIC: > 16 µg/mL
